# Results: ChEMBL document CHEMBL1148937, “Anti-inflammatory phloroglucinols and terpenoids from Garcinia subelliptica” (J Nat Prod, 2004)
# What was measured:
# RAW264.7 [1] = assay: Antiinflammatory activity against mouse RAW264.7 cells assessed as inhibition of LPS-induced nitrite accumulation after 24 hrs; type: functional, cell-based; details: RAW264.7, 24 h
# Procedure, shortened: (§1)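 RAW 264.7 macrophage-like cells stimulated with LPS (1 µg/mL) for 24 h. Nitrite accumulated in the medium was measured by Griess reaction as an index of NO production. IC50 in µM; % inhibition is reported when 50% inhibition was not reached at the top concentration. Means ± SEM, n = 3-5.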
# N9 [2] = assay: Antiinflammatory activity against mouse N9 cells assessed as inhibition of LPS/IFN-gamma-induced nitrite accumulation after 24 hrs; details: N9, 24 h
# RAW264.7 [3] = assay: Antiinflammatory activity against mouse RAW264.7 cells assessed as inhibition of LPS-induced TNFalpha production at 30 uM; type: functional
# Procedure, shortened: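 TNF-α production in the culture medium of LPS-stimulated RAW 264.7 cells, with test agent at 30 µM. Expressed as % inhibition.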
# Mast cell [4] = assay: Inhibition of compound 48/80-stimulated beta-glucuronidase release in rat peritoneal mast cell; type: functional, cell-based
# Mast cell [5] = assay: Inhibition of compound 48/80-stimulated histamine release in rat mast cell; type: functional, cell-based
# Neutrophil = assay: Induction of fMLP/CB-stimulated superoxide anion generation in rat neutrophil; type: functional, cell-based
# Procedure, shortened: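 Rat neutrophils stimulated with fMLP (0.3 µM) plus cytochalasin B (5 µg/mL). Superoxide anion generation measured across a concentration range of test agent.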
# RAW264.7 [6] = assay: Antiinflammatory activity against mouse RAW264.7 cells assessed as inhibition of LPS-induced nitrite accumulation at >30 uM after 24 hrs; type: functional; procedure, shortened: as §1
# N9 [7] = assay: Antiinflammatory activity against mouse N9 cells assessed as inhibition of LPS/IFN-gamma-induced nitrite accumulation at >30 uM after 24 hrs; type: functional
# Procedure, shortened: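 N9 microglial cells stimulated with LPS (10 ng/mL) plus IFN-γ (10 U/mL) for 24 h. NO production measured as nitrite accumulation in the medium by Griess reaction. IC50 in µM; where 50% inhibition was not reached at the highest concentration, % inhibition is given. Means ± SEM, n = 3-5.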
# Mast cell [8] = assay: Inhibition of compound 48/80-stimulated beta-glucuronidase release in rat mast cell at >30 uM; type: functional
# Mast cell [9] = assay: Inhibition of compound 48/80-stimulated histamine release in rat mast cell at >30 uM; type: functional
Compound,IC50 (RAW264.7 [1]),IC50 (N9 [2]),IC50 (Mast cell [4]),IC50 (Mast cell [5]),inhibition at 30 µM (RAW264.7 [3]),Activity (Neutrophil),inhibition (INH) (RAW264.7 [6]),inhibition (INH) (N9 [7]),inhibition (INH) (Mast cell [8]),inhibition (INH) (Mast cell [9])
CC(C)=CC[C@H]1C[C@]2(C(=O)C(C)C)C(=O)[C@@](CC=C(C)C)(C(=O)C3=C2O[C@H](C(C)(C)O)C3)C1(C)C [GARCINIELLIPTONE M],15.3 µM,> 30 µM,13.6 µM,19 µM,36.9%,Dose-dependent effect,,,,
COC(=O)[C@]1(CC=C(C)C)C[C@@H](CC=C(C)C)C(C)(C)[C@@H](C(=O)C(C)C)C1=O [GARCINIELLIPTONE O],> 30 µM,> 30 µM,> 30 µM,> 30 µM,,,22.1%,34.6%,43.9%,32.8%
CCN(CC)CCCC(C)Nc1c2ccc(Cl)cc2nc2ccc(OC)cc12 (configuration not stated) [QUINACRINE],,,13.7 µM,23.3 µM,,,,,,

# Second part, led by results:
IC50 (RAW264.7 [1]),IC50 (N9 [2]),IC50 (Mast cell [4]),IC50 (Mast cell [5]),Compound,inhibition at 30 µM (RAW264.7 [3]),Activity (Neutrophil),inhibition (INH) (RAW264.7 [6]),inhibition (INH) (N9 [7]),inhibition (INH) (Mast cell [8]),inhibition (INH) (Mast cell [9])
2.9 µM,6.3 µM,,,CC(=N)NCc1cccc(CN)c1 [1400W],,,,,,
22.7 µM,12.8 µM,22.9 µM,> 30 µM,CC(C)=CC[C@H]1C[C@]2(C(=O)C(C)C)C(=O)[C@@](CC=C(C)C)(C(=O)C3=C2O[C@@H](C(C)(C)O)C3)C1(C)C [GARCINIELLIPTONE L],32.1%,Dose-dependent effect,,,,
> 30 µM,> 30 µM,> 30 µM,> 30 µM,CC(C)=CC[C@H]1C[C@@H](CC=C(C)C)C(C)(C)[C@@H](C(=O)C(C)C)C1=O [GARCINIELLIPTONE N],,,5.7%,34.5%,30.2%,13.7%
